Compounds with a hit are over-represented: about 2.4% of the library has one in this group of screens.
HIV Env fusion: blocks HIV Env-driven cell-cell fusion | inhibition, % at 12.3 µM | HeLa-JRFL Env/CEM21 cell fusion, luciferase | 360,000 compounds, 1.1% hits | AID 651610;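 active means mean replicate inhibition score of at least 50 and every replicate individually at or above 50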;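 further: 0% = plate neutral controls and 100% = maraviroc near 300 nM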
INS-1E GSIS act: primary screen for activators of insulin secretion dependent on glucose, INS-1E cells, GLuc reporter luminescence. INS-1E GLuc reporter insulin secretion, 2-3 h. activation, % at 16.6 µM. 370,000 compounds, 0.61% hits. AID 743287;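 active means lowest replicate activation of at least 40%, so every replicate reaches that level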;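 further: 0% = median of neutral control wells and 100% = median of IBMX positive control wells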
miR-122 sensor: inhibitors of miR-122 in Huh7 cells; activation (reporter increase), % at 12.5 µM; AID 602342; 340,000 compounds, 0.3% hits; Huh7 miR-122 Renilla luciferase sensor, 48 h; neutral wells = 0, positive control = 100;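 active means mean replicate activation score at least 90 and every replicate individually at or above 90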;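 further: higher luciferase means less miR-122 activity so hits act as miR-122 inhibitors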
Cneo AK release: Cryptococcus neoformans lysis via adenylate kinase release; C. neoformans lysis, adenylate kinase release luminescence, 4 h; normalised: neutral wells 0, clomiphene wells 100; lysis activity, % at 15 µM; 360,000 compounds, 0.2% hits; AID 651654;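 active means mean lysis activity across replicates of at least 80%, whatever share of replicates individually reach that level; inactive means mean lysis activity below 80%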
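Schedule: static 4 h at 37 °C with compound, 1 h detection; system: C. neoformans cells; benchmarks: Clomiphene as positive control; buffer or medium: fresh YPD medium; measure: luminescence rise reflecting yeast cell lysis; measured by: luminescent adenylate kinase detection reagent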
Rtt109 Vps75: C. albicans Rtt109 histone acetyltransferase inhibition. Q5AAJ8. purified Rtt109/Vps75, ThioGlo CoA-SH fluorescence, 4 h. inhibition, % at 34.9 µM. 330,000 compounds, 0.16% hits. AID 540336;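 active means inhibition of at least 50% in every replicate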
Target sequence (Q5AAJ8 whole entry, looked up): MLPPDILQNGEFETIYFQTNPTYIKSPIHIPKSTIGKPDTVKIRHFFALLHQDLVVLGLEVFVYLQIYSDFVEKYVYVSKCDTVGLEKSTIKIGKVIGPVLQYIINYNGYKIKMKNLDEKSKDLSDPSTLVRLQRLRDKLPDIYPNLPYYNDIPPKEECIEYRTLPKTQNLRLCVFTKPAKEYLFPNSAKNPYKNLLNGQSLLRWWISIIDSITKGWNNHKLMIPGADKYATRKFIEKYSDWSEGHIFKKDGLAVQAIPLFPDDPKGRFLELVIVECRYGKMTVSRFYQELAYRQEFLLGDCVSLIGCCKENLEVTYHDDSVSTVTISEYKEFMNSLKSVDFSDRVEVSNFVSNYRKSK
dFosB act-1: enhances mouse delta FosB homodimer DNA binding | P13346 | purified delta FosB, TAMRA-CDK5 oligo fluorescence polarization; percent of positive-control signal above neutral wells | activation, % at 25 µM | 340,000 compounds, 0.99% hits | AID 493131;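 active means mean activation above about 17%, with every replicate also reaching it, limit read from the data, passing the limit was not always enough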
Target sequence (P13346 whole entry, looked up): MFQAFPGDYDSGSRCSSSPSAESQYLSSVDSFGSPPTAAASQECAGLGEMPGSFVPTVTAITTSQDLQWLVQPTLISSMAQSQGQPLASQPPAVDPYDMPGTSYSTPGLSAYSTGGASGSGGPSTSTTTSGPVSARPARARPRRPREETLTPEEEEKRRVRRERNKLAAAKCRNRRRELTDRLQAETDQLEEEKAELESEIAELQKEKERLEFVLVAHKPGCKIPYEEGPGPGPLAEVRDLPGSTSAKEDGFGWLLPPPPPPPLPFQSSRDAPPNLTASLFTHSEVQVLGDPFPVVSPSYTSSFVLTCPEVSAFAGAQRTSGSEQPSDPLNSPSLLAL
dFosB act-2: delta FosB (mouse) homodimer activation; 2,400 tested, under 10 active; activation, % at 24.9 µM; shares compounds with dFosB act-1; purified delta FosB, TAMRA-CDK5 oligo fluorescence polarization; normalised: neutral wells 0, positive control 100;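 active means highest replicate activation at or above 34% and every replicate reaching that threshold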;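 further: higher polarization means more probe DNA bound by delta FosB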
* marks the source's active call; other numbers are inactive results; ? = inconclusive; . = no result shown; [ ] = dose if it differs, or a comment.

SMILES | HIV Env fusion | INS-1E GSIS act | miR-122 sensor | Cneo AK release | Rtt109 Vps75 | dFosB act-1 | dFosB act-2
C[C@@H]1CN([C@H](C)CO)C(=O)c2cc(NC(=O)Nc3ccc4c(c3)OCO4)ccc2O[C@@H]1CN(C)S(=O)(=O)c1ccc(Cl)cc1 | -2.6[16.7 µM] | -14.1 | 85.8[16.7 µM] | 2.5 | . | . | .
COc1ccc(Cc2nc3ccccc3n2CC(=O)N/N=C/c2ccccc2)cc1OC | 4.6 | -13.1 | . | . | -0.5 | -4.8 | .
O=C(Nc1cccc(O)c1)c1cccc(C(=O)Nc2cccc(O)c2)c1 | -10.7 | -5.5 | -0.9 | -5.0 | 2.4 | -5.9 | .
CCC(=O)N1CC2(C1)CN(C(=O)CC)[C@@H](CO)c1[nH]c3cc(OC)ccc3c12 | -4.4[16.7 µM] | 11.7 | . | . | . | . | .
Cc1cccc(NC(=O)/C(C#N)=C/c2cn(CC(=O)NCc3ccco3)c3ccccc23)c1C | 0.4 | 12.8 | -8.9 | . | 11.8 | 37.3* | 0.1
CN1CCN(S(=O)(=O)c2ccc(NC(=O)Cc3cccs3)cc2)CC1 | . | . | 8.1 | . | 7.2 | -0.5 | .
CCC(=O)NC(=S)Nc1ccc(NC(=O)c2cc3ccccc3o2)c(OC)c1 | -7.1 | -4.7 | 0.0 | . | -7.8 | 66.9* | 6.3
N#C[C@@H]1[C@@H](c2ccc(-c3ccc(F)cc3)cc2)[C@@H](CO)N1S(=O)(=O)Cc1ccccc1 | 0.5[16.7 µM] | -1.9 | . | 0.9 | . | . | .
Cc1nn(C2CCS(=O)(=O)C2)c(Cl)c1/C=C/C(=O)OCC(=O)c1c[nH]c2ccccc12 (configuration not stated) | 36.4 | 8.8 | . | . | 3.0 | -14.7 | .
CC1CN(S(=O)(=O)c2ccc(C(=O)Nc3nc(-c4cc5ccccc5o4)cs3)cc2)CC(C)O1 (configuration not stated) | 38.3 | -6.4 | . | . | -24.9 | ? | .
COc1ccc(-c2cc(C)no2)cc1S(=O)(=O)N1CCOc2ccc(C)cc21 | 17.3 | -35.8 | 3.2 | 0.1 | -6.3 | 44.1* | -5.8
Cc1sc2nc(C3CC3)nc(SCC(=O)N3CCCc4ccccc43)c2c1C | 2.1 | 14.3 | . | . | . | . | .
O=C(CN1CCCCC1)Nc1c2c(nc3ccccc13)N(c1ccccc1)CC2 | 9.6 | 7.3 | 5.1 | . | -19.9 | 56.0* | -1.4
O=C(C[C@@H]1C[C@H]2c3cc(NC(=O)NC4CCCCC4)ccc3O[C@H]2[C@H](CO)O1)NCc1cccnc1 | 2.1[16.7 µM] | 17.8 | -4.6[16.7 µM] | 4.0 | . | . | .
C[C@@H]1CN([C@H](C)CO)C(=O)Cc2cc(NS(=O)(=O)c3cn(C)cn3)ccc2O[C@@H]1CN(C)Cc1ccc(C(=O)Nc2ccccc2N)cc1 | . | -9.2 | . | . | . | . | .
CCC(C)(C)C1CCC2(CC1)NC(=O)N(CC(=O)N1CCN(S(=O)(=O)c3cc(C)ccc3C)CC1)C2=O (configuration not stated) | -3.5 | -35.5 | . | 0.4 | -7.9 | 45.3* | 5.9
COc1ccc(NC(=O)c2cccc([N+](=O)[O-])c2)cc1 | -23.8 | 2.3 | 12.1 | . | 4.1 | 3.4 | .
COc1cccc(S(=O)(=O)Nc2ccc3c(c2)[C@@H]2C[C@@H](CC(=O)NCc4ccccc4F)O[C@H](CO)[C@@H]2O3)c1 | 6.6[16.7 µM] | -1.1 | 9.5[16.7 µM] | 2.0 | . | . | .
CC(=O)Nc1ccc(C(=O)OCC(=O)NCc2ccccc2)cc1 | -20.7 | -7.8 | . | . | 7.7 | 5.6 | .
COc1ccccc1/C=N/N(C(C)=O)c1nc(-c2ccc(F)cc2)cs1 | -83.8 | . | 6.7 | . | -1.1 | -4.5 | .
CO[C@@H]1CN(C)C(=O)c2ccc(NC(=O)c3ccccc3)cc2OC[C@@H](C)N(C(=O)C2CC2)C[C@H]1C | . | 9.4 | . | . | . | . | .
C/C(=N/NC(=O)c1cccs1)c1ccc(NC(=O)COc2ccc(Cl)cc2)cc1 | -61.7 | . | -2.5 | -1.4 | 7.8 | 31.8* | 5.4
COc1cc(C(=O)Nc2ccc(Oc3ncnc4sc(-c5ccccc5)cc34)cc2)cc(OC)c1OC | . | 44.1 | -4.3 | -2.4 | -2.3 | 68.2* | 5.7
O=C(C[C@@H]1C=C[C@@H](NS(=O)(=O)c2ccccc2F)[C@@H](CO)O1)NCCCN1CCOCC1 | . | 2.9 | . | -2.4 | . | . | .
COc1ccc(C(=O)Nc2ccccc2C(=O)NC(Cc2ccc(O)cc2)C(=O)NNC(=O)c2ccccc2)cc1 (configuration not stated) | 1.5 | -0.4 | -6.1 | -0.5 | -5.8 | 3.1 | .
SMILES | HIV Env fusion | INS-1E GSIS act | miR-122 sensor | Cneo AK release | Rtt109 Vps75 | dFosB act-1 | dFosB act-2
COc1cc(NC(=O)c2ccccc2)c(OC)cc1NC(=O)Cc1ccc(Br)cc1 | 3.8 | 3.6 | 7.7 | -1.3 | 7.2 | 21.3* | 7.7
O=C(N/N=C/c1cc2c(cc1Br)OCO2)c1ccccn1 | -42.1 | -8.9 | 0.3 | 0.5 | . | . | .
C=CCOc1c(Br)cc(/C=N/NC(=O)Cc2ccc(C(F)(F)F)cc2[N+](=O)[O-])cc1OC | -126.0 | 4.3 | -2.0 | -1.0 | -3.2 | 36.7* | -1.3
Cc1nn(-c2ccccc2)c(N2CCCC2)c1/C=N/NC(=S)Nc1ccccc1C(F)(F)F | 11.4 | . | . | . | 11.9 | -3.6 | .
COc1cc(/C=N/NC(=S)NC(C)C)ccc1OCC(=O)Nc1c(C)cc(C)cc1C | 36.0 | 96.9 | . | . | -4.2 | 29.1* | -0.1
CC(C)(C)c1ccc(/C=C/C(=O)c2ccc(NC3=NCCCS3)cc2)cc1 | -7.9 | 1.1 | . | . | 19.0 | 31.0* | -1.6
CN(C)CCCN(C(=O)c1ccc(S(=O)(=O)N(C)C2CCCCC2)cc1)c1nc2ccc(Br)cc2s1 | 8.2 | -15.8 | 4.6 | 5.8 | 21.5 | 22.5* | -0.2
CCN1CCN(c2c(C=O)c(Cl)nc3ccc(OC)cc23)CC1 | 10.9 | 1.0 | . | -3.4 | -2.2 | 26.7* | 1.8
C/C(=N\NC(=O)c1c(Cl)c(C)nn1C)c1cccc(NC(=O)COc2ccccc2)c1 | -65.7 | . | -0.4 | -2.5 | -0.4 | 28.5* | -1.7
Cc1ccc(NC(=O)c2ncc(Cl)c(Cl)c2Cl)cc1C | -19.4 | 21.5 | -0.3 | 1.2 | . | 26.4* | -0.2
NS(=O)(=O)c1ccc(NC(=O)c2cc(-c3cc(Cl)ccc3O)n[nH]2)cc1 | 10.3 | -1.7 | 3.6 | -0.3 | -5.5 | 37.9* | -2.4
O=C(Nc1cccc(-n2cnnn2)c1)c1ccco1 | -7.7 | -0.2 | -10.2 | 0.3 | -4.7 | -15.1 | .
COc1cccc(C(=O)Nc2nnc(SCC(=O)NC3CCCC3)s2)c1 | -11.8 | -16.3 | -0.8 | -0.8 | 1.8 | 22.0* | 2.7
COc1ccc(CCC(C)NCc2ccc(F)cc2)cc1 (configuration not stated) | ? | 8.0 | -6.5 | 0.0 | 3.5 | 1.9 | .
COc1ccc2c3c([nH]c2c1)[C@H](CO)N(C(=O)C1CCCCC1)CC31CCN(S(C)(=O)=O)CC1 | . | -1.3 | . | . | . | . | .
CN([C@@H](Cc1ccc(OS(=O)(=O)c2cccc3cnccc23)cc1)C(=O)N1CCN(c2ccccc2)CC1)S(=O)(=O)c1cccc2cnccc12 | . | . | 6.5 | -1.1 | 5.1 | 20.5* | 1.8
